Test results reported in ChEMBL document CHEMBL5252639, “Exploration of cytotoxic potential and tubulin polymerization inhibition activity of cis-stilbene-1,2,3-triazole congeners” (RSC Med Chem, 2023).
The source made the active and inactive calls. The rule behind the calls is not given here.

Tests used:
[1] = test system: A549; assay: Cytotoxicity against human A549 cells assessed as inhibition of cell growth measured for 24 hrs by MTT assay; assay type: functional, cell-based; details: A549, 24 h
Method in brief: (§1)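 Cells were kept at 37 °C with 5% CO2 in suitable medium with 10% FBS and 1% antibiotic-antimycotic, and passaged at 80-90% confluency using 0.25% trypsin/1 mM EDTA. They were seeded at 1×10^3–4×10^3 cells/well and attached overnight. Compounds came from 10 mM DMSO stocks diluted in medium and were applied for 24 h. MTT (0.5 mg/mL) was added for 4 h at 37 °C, formazan was dissolved in DMSO, and absorbance was read at 570 nm.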

[2] = test system: B16-F10; assay: Cytotoxicity against mouse B16-F10 cells assessed as inhibition of cell growth measured for 24 hrs by MTT assay; assay type: functional, cell-based; details: B16-F10, 24 h; method in brief: as §1
[3] = test system: HCT-116; assay: Induction of morphological change in human HCT-116 cells assessed as cell detachment incubated for 24 hrs by phase contrast microscopic analysis; assay type: functional, cell-based
Method in brief: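 HCT-116 plated at 1 × 10^6 cells/mL in RPMI + 10% FBS and allowed to adhere 24 h at 37 °C, 5% CO2. […] After 24 h, morphology imaged by phase-contrast microscopy at 20X.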

[4] = test system: HCT-116; assay: Induction of apoptosis in human HCT-116 cells assessed as horseshoe shaped nuclei measured for 24 hrs by DAPI staining based microscopic analysis; assay type: functional, cell-based; details: dose 1.62-6.5 µM
Method in brief: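 Then PBS wash, 4% paraformaldehyde fixation 30 min, 0.1% Triton X permeabilisation 15 min, 1 µM DAPI 15 min, PBS wash. Imaged by fluorescence microscopy (ex 350/em 460 nm), 20X.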

[5] = test system: HCT-116; assay: Induction of apoptosis in human HCT-116 cells assessed as formation of membrane blebs at 1.62 uM measured for 24 hrs by AO/EB staining based microscopic analysis; assay type: functional, cell-based
[6] = test system: HCT-116; assay: Induction of apoptosis in human HCT-116 cells assessed as cell rounding at 1.62 uM measured for 24 hrs by AO/EB staining based microscopic analysis; assay type: functional
[7] = test system: HCT-116; assay: Induction of apoptosis in human HCT-116 cells assessed as micronuclei formation at 3.25 to 6.50 uM measured for 24 hrs by AO/EB staining based microscopic analysis; assay type: functional, cell-based; details: dose 3.25-6.5 µM
Method in brief: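 Media removed; acridine orange and ethidium bromide (10 µg/ml, equal volumes) added in 1 mL PBS. Imaged immediately by fluorescence microscopy (excitation 488 nm, emission 550 nm) at 20X.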

[8] = test system: HCT-116; assay: Induction of apoptosis in human HCT-116 cells assessed as early apoptotic cells at 1.62 uM measured after 24 hrs by Annexin V-FITC/propidium iodide staining based flow cytometry (reference value: 0.28%); assay type: functional
[9] = test system: HCT-116; assay: Induction of apoptosis in human HCT-116 cells assessed as late apoptotic cells at 1.62 uM measured after 24 hrs by Annexin V-FITC/propidium iodide staining based flow cytometry (reference value: 0.00%); assay type: functional
[10] = test system: HCT-116; assay: Induction of apoptosis in human HCT-116 cells assessed as necrotic cells at 1.62 uM measured after 24 hrs by Annexin V-FITC/propidium iodide staining based flow cytometry (reference value: 0.00%); assay type: functional
[11] = test system: HCT-116; assay: Induction of apoptosis in human HCT-116 cells assessed as viable cells at 3.25 uM measured after 24 hrs by Annexin V-FITC/propidium iodide staining based flow cytometry (reference value: 99.71%); assay type: functional; details: read-out: Activity
[12] = test system: HCT-116; assay: Induction of apoptosis in human HCT-116 cells assessed as viable cells at 6.50 uM measured after 24 hrs by Annexin V-FITC/propidium iodide staining based flow cytometry (reference value: 99.71%); assay type: functional; details: read-out: Activity
[13] = test system: HCT-116; assay: Induction of apoptosis in human HCT-116 cells assessed as early apoptotic cells at 3.25 uM measured after 24 hrs by Annexin V-FITC/propidium iodide staining based flow cytometry (reference value: 0.28%); assay type: functional
[14] = test system: HCT-116; assay: Induction of apoptosis in human HCT-116 cells assessed as late apoptotic cells at 3.25 uM measured after 24 hrs by Annexin V-FITC/propidium iodide staining based flow cytometry (reference value: 0.00%); assay type: functional
[15] = test system: HCT-116; assay: Induction of apoptosis in human HCT-116 cells assessed as necrotic cells at 3.25 uM measured after 24 hrs by Annexin V-FITC/propidium iodide staining based flow cytometry (reference value: 0.00%); assay type: functional
[16] = test system: HCT-116; assay: Induction of apoptosis in human HCT-116 cells assessed as early apoptotic cells at 6.50 uM measured after 24 hrs by Annexin V-FITC/propidium iodide staining based flow cytometry (reference value: 0.28%); assay type: functional; details: dose 6.5 µM
[17] = test system: HCT-116; assay: Induction of apoptosis in human HCT-116 cells assessed as necrotic cells at 6.50 uM measured after 24 hrs by Annexin V-FITC/propidium iodide staining based flow cytometry (reference value: 0.00%); assay type: functional; details: dose 6.5 µM
[18] = test system: HCT-116; assay: Induction of cell cycle arrest in human HCT-116 cells assessed as accumulation of cells at S phase at 6.50 uM measured after 48 hrs by PI staining based flow cytometry analysis relative to control (reference value: 5.55%); assay type: functional; details: dose 6.5 µM
[19] = test system: HCT-116; assay: Induction of cell cycle arrest in human HCT-116 cells assessed as accumulation of cells at G2/M phase at 6.50 uM measured after 48 hrs by PI staining based flow cytometry analysis relative to control (reference value: 15.61%); assay type: functional; details: dose 6.5 µM
[20] = biological target: T1, Tubulin (Homo sapiens) (UniProt P68371+Q9H4B7+P0DPH7+P68366+Q13509+Q71U36+P04350+Q3ZCM7+P07437+P68363+Q9BQE3+Q6PEY2+Q13885+Q9BVA1+Q9BUF5); assay: Inhibition of tubulin polymerization in human HCT-116 cells at 1.62 uM measured after 1 hr relative to control; assay type: cell-based
[21] = biological target: T1, Tubulin (Homo sapiens); assay: Inhibition of tubulin polymerization in human HCT-116 cells at 6.50 uM measured after 1 hr relative to control; assay type: cell-based; details: dose 6.5 µM
[22] = biological target: Tubulin; assay: Inhibition of tubulin polymerization in human HCT-116 cells; assay type: cell-based
[23] = test system: HCT-116; assay: Induction of cell cycle arrest in human HCT-116 cells assessed as accumulation of cells at S phase at 3.25 uM measured after 24 hrs by PI staining based flow cytometry analysis relative to control (reference value: 5.55%)
[24] = test system: HCT-116; assay: Induction of cell cycle arrest in human HCT-116 cells assessed as accumulation of cells at G2/M phase at 1.62 uM measured after 24 hrs by PI staining based flow cytometry analysis relative to control (reference value: 15.61%)
[25] = test system: HCT-116; assay: Induction of cell cycle arrest in human HCT-116 cells assessed as accumulation of cells at G0/G1 phase at 1.62 uM measured after 24 hrs by PI staining based flow cytometry analysis relative to control (reference value: 70.34%)
[26] = test system: HCT-116; assay: Induction of cell cycle arrest in human HCT-116 cells assessed as accumulation of cells at G0/G1 phase at 3.25 uM measured after 24 hrs by PI staining based flow cytometry analysis relative to control (reference value: 70.34%)

COc1ccc(/C=C(/C(=O)OCc2cn(Cc3cc(F)ccc3F)nn2)c2ccc(OC)c(OC)c2)cc1OC
IC50 [1]: 11.3 µM
IC50 [2]: 15.1 µM
Activity [3]: Dose-Dependent Effect
Activity [4]: Dose-Dependent Effect
Activity [5]: Active
Activity [6]: Active
Activity [7]: Active
Activity [8]: 18.1%
Activity [9]: 0.16%
Activity [10]: 0.52%
viability at 3.25 µM [11]: 44.6%
viability at 6.5 µM [12]: 27.5%
Activity [13]: 13.51%
Activity [14]: 25.22%
Activity [15]: 16.66%
Activity [16]: 10.71%
Activity [17]: 12.94%
Activity [18]: 12.73%
Activity [19]: 46.89%
inhibition [20]: 33.4%
inhibition [21]: 65.2%
IC50 [22]: 4.51 µM
Activity [23]: 9.51%
Activity [24]: 22.06%
Activity [25]: 70.12%
Activity [26]: 50.62%
